Tested on: MS2 coat protein
Test: apparent Kd, MS2 coat protein; higher = weaker binding; RNA-MaP array; FMN 200 µM where present
Procedure, shortened: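 Apparent Kd: the median of filtered binding-curve fits from single clusters. Designs were transcribed on Illumina sequencing-chip clusters by stalled E. coli RNA polymerase and titrated with SNAP-549-labelled MS2 coat protein from 0.7 or 1.5 nM, doubling to 3 µM, in 100 mM Tris-HCl pH 7.5, 80 mM KCl, 4 mM MgCl2, BSA, DTT, yeast tRNA and Tween-20. Each series ran without and then with constant ligand, and green signal was normalised to red-channel RNA signal and control-cluster median Fmax.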

[1] = designed as: OFF switch for flavin mononucleotide, no ligand
[2] = ligand present: flavin mononucleotide, designed as: OFF switch for flavin mononucleotide
[3] = designed as: ON switch for flavin mononucleotide, no ligand
[4] = ligand present: flavin mononucleotide, designed as: ON switch for flavin mononucleotide

Row | Sequence | apparent Kd [1] [nM] | apparent Kd [2] [nM] | apparent Kd [3] [nM] | apparent Kd [4] [nM]
1 | UGGUGACGUUUCUUCUCGACAUGAGGAUCACCCAUGUAGACAGAGGAUAUCCGAGUUGCCAAUAUGGAGAAGGCUGACUGCGAA | 6.6 | 8.32 |  | 
2 | UGGUGGUAGCAGGAUAUGCUUGUUGUGUAGUUUGCAGAAGGGCUAACAUGAGGAUCACCCAUGUAAGAGGUGUU | 331 | 162 |  | 
3 | UGGUUCCUGCAGAAGGUGUAGGCGACUUGCUUGCAAGGAUAUGCACAUGAGGAUCACCCAUGUAGCUAAAAGUUUGCAACGUGG | 12.8 | 65.1 |  | 
4 | UGGUUGUCAGGAUAUACGUUUUUUAACUUUUGUUUUAUAUUGUAGAAGGGACAUGAGGAUCACCCAUGUUACGU | 25.2 | 27.1 |  | 
5 | UGGUUUGGGCUAGAUGCACAGACAUGAGGAUCACCCAUGUCUGAGGAUAUGCGUCAACAUAGGCAGCAGAAGGCAGACACUCGC | 15 | 22.2 |  | 
6 | UGUAACUAGUAAGGAUAUACUAUUGAUUUAAUAGUAGAAGGUACAGUCUUUUGUAUAUCAUGUUUACAUGAGGAUCACCCAUGU |  |  | 10.4 | 7.77
7 | UGUAUGGACAGAGGAUAUACAGAUAGGAUCUACUAUCAAACAGUCCUAACAUGAGGAUCACCCAUGUAGAAGGCUGUCCAUACU | 20.6 | 82.1 |  | 
8 | UGUAUGGACAGAGGAUAUACAGAUAGGAUCUACUAUCAAACAGUCCUGACAUGAGGAUCACCCAUGUAGAAGGCUGUCCAUACU | 22.8 | 105 |  | 
9 | UGUAUGGACAGAGGAUAUGCCGAUAGGAUCUAUUAUCGAAGAAUCCUCACAUGAGGAUCACCCAUGUAGAAGGCUGUCCAUACU | 9.32 | 35.8 |  | 
10 | UGUCCAUAGCAGAAGGACAUGAAUACAUGAGAAAACAUGAGGAUCACCCAUGUAGGAUAUGCUAUGGACUAAGAGCGAAAGCUC | 12.2 | 91.9 |  | 
11 | UGUCGGAGCAGAGGAUAUACAUGAGGAUCACCCAUGUAAUAAGAUCAAGCCUGGAAACAGGCAAUGUAGAAGGCUGCUCCGACA | 34 | 422 |  | 
12 | UGUCGGAGCAGAGGAUAUUACAUGAGGAUCACCCAUGUAAUAAAUGGAAGCUGGAAACAGCAAUGUAAGAAGGCUGCUCCGACA | 17.4 | 47.9 |  | 
13 | UGUCGGAGCAGAGGAUAUUACAUGAGGAUCACCCAUGUAGGAACCAAUAGCUGGAAACAGCAAUGUAAGAAGGCUGCUCCGACA | 19.6 | 267 |  | 
14 | UGUCGGAGCAGAGGAUAUUACAUGAGGAUCACCCAUGUAUGAACCAAUAGCUGGAAACAGCAAUAUAAGAAGGCUGCUCCGACA | 5.59 | 5.48 |  | 
15 | UGUCGGAGCAGAGGAUAUUACAUGAGGAUCACCCAUGUAUGAACCAAUAGCUGGAAACAGCAAUGUAAGAAGGCUGAUCCGACA | 11.1 | 146 |  | 
16 | UGUCGGAGCAGAGGAUAUUACAUGAGGAUCACCCAUGUAUGAACCAAUAGCUGGAAACAGCAAUGUAAGAAGGCUGCUCCAACA | 12.3 | 149 |  | 
17 | UGUCGGAGCAGAGGAUAUUACAUGAGGAUCACCCAUGUAUGAACCAAUAGCUGGAAACAGCAAUGUAAGAAGGCUGCUCCCACA | 12 | 138 |  | 
18 | UGUCGGAGCAGAGGAUAUUACAUGAGGAUCACCCAUGUAUGAACCAAUAGCUGGAAACAGCAAUGUAAGAAGGCUGGUCCGACA | 12.4 | 143 |  | 
19 | UGUCGGAGCAGAGGAUAUUACAUGAGGAUCACCCAUGUAUGAACCAAUAGGUGGAAACAGCAAUGUAAGAAGGCUGCUCCGACA | 178 | 481 |  | 
20 | UGUCGGAGCAUAGGAUAUUACAUGAGGAUCACCCAUGUAUGAACCAAUAGCUGGAAACAGCAAUGUAAGAAGGCUGCUCCGACA | 5.16 | 8.98 |  | 
21 | UGUCGGCGCAGAGGAUAUUACAUGAGGAUCACCCAUGUAUGAACCAAUAGCUGGAAACAGCAAUGUAAGAAGGCUGCUCCGACA | 12.5 | 154 |  | 
22 | UGUCUAUUUGAAGGAUAUCUAAGCAUAAACCGGAGAGAAGGUCAAUUAUACAUGAGGAUCACCCAUGUUGAGAUUGAUGGGUUU | 16.2 | 18.4 |  | 
23 | UGUCUGAUCUAAUAACAUGAGGAUCACCCAUGUGUUCACAACUAGGAUAUCGAUUAUUAAAACGUCGAGAAGGAGUAUACAUUA | 34.5 | 43.6 |  | 
24 | UGUGCCUCGAGAGGAUAUACAUGAGGAUCACCCAUGUAAGUAGAGGUGGAAACACCUCUACAAAUGUAGAAGGCUCGAGGCACA | 20.6 | 58.3 |  | 
25 | UGUGCGUCAGGAUAUUCUACUUAUUACAUGAGGAUCACCCAUGUGUAUGUACAAGGGUGUGAAGAAGGGACUUGUC | 935 | 305 |  | 
26 | UGUGCUGAAGGAUAUGCGUAAGCUCGGUGACGAGCAGGUCUACAUGAGGAUCACCCAUGUAGAAGGUCAGUACU | 15.8 | 16 |  | 
27 | UGUGGACAUGAGGAUCACCCAUGUGAGGAUAUGGUCUGGAUACACUUGAGCUCGGCAUCCAGAAGGCGCGUGGC | 85.9 | 71.4 |  | 

Row | Sequence | apparent Kd [1] [nM] | apparent Kd [2] [nM] | apparent Kd [3] [nM] | apparent Kd [4] [nM]
28 | UGUGUCAUCGAGAAGGCCUCAACAUGAGGAUCACCCAUGUUGUAAUAUGGGAGGAUAUCGAUGAUACAGCUACGUUUCGUAGCG |  |  | 19.8 | 5.56
29 | UGUGUGAGACAGGAUAUGCCGGUUGUGUUACUGGUAGAAGGGUCUACAUGAGGAUCACCCAUGUGGCCGGCCGG | 152 | 154 |  | 
30 | UGUGUUAUAGGAUAUACGGGUAUGUGAAUCUCUCCAUCGGUACAUGAGGAUCACCCAUGUAGAAGGAUAAGGUA | 35.7 | 80.8 |  | 
31 | UGUUAAUAAGAGAAGGAGGACUUCAUGAGGAUCACCCAUGUGUUAGUACUUAGGAUAUUUAAUAACAUGAGGAUCACCCAUGUC |  |  | 45.2 | 40.4
32 | UGUUCUAUGUAGAAGGCCCAUAUCUGUACUUAGGGAGGAUAUACAUGAGGAUCACCCAUGUGUAGAGCUGGUGGACUGGUCAGC | 16.5 | 37.2 |  | 
33 | UGUUGUAUUACAGGAUAUCUAGUAUGUUUAUUUAGAGAAGGGUAUUCACAUGAGGAUCACCCAUGUAUAUACGAGGAAGUUGUG |  |  | 39.1 | 42.5
34 | UGUUGUAUUACAGGAUAUCUAGUAUUUUCAUUUAGAGAAGGGUAUUCACAUGAGGAUCACCCAUGUAUAUACGAGGAAGUUGUG |  |  | 43.7 | 45.4
35 | UGUUGUAUUACAGGAUAUCUAGUGUUUUUAUUUAGAGAAGGGUAUUCACAUGAGGAUCACCCAUGUAUAUACGAGGAAGUUGUG |  |  | 55.9 | 61.2
36 | UGUUGUAUUACAGGAUAUCUAUGAUUUAUAUUUAGAGAAGGGUAUUCACAUGAGGAUCACCCAUGUAUAUACGAGGAAGUUGUG |  |  | 48.7 | 55.9
37 | UGUUGUAUUACAGGAUAUCUAUUAAUUUUAUUUAGAGAAGGGUAUUCACAUGAGGAUCACCCAUGUAUAUACGAGGAAGUUGUG |  |  | 53.7 | 57.1
38 | UGUUGUAUUACAGGAUAUCUAUUAGUUAUAUUUAGAGAAGGGUAUUCACAUGAGGAUCACCCAUGUAUAUACGAGGAAGUUGUG |  |  | 54.6 | 61.9
39 | UGUUGUAUUACAGGAUAUCUAUUAUUUUUAUUUAGAGAAGGGUAUUCACAUGAGGAUCACCCAUGUAUAUACGAGGAAGUUGUG |  |  | 52.6 | 58.9
40 | UGUUGUAUUACAGGAUAUCUAUUGUUGUUAUUUAGAGAAGGGUAUUCACAUGAGGAUCACCCAUGUAUAUACGAGGAAGUUGUG |  |  | 56 | 56.6
41 | UGUUGUAUUACAGGAUAUCUAUUGUUUUAAUUUAGAGAAGGGUAUUCACAUGAGGAUCACCCAUGUAUAUACGAGGAAGUUGUG |  |  | 54 | 61
42 | UGUUGUAUUACAGGAUAUCUAUUGUUUUUAUAUAGAGAAGGGUAUUCACAUGAGGAUCACCCAUGUAUAUACGAGGAAGUUGUG |  |  | 41.1 | 45.8
43 | UGUUGUUCAGGAUAUGAUGUAUAAUACAUGAGGAUCACCCAUGUAGAUCCUGAAUUGGCGUCAGAAGGGAAUGUUG | 19.3 | 21.9 |  | 
44 | UUAAAUCAUGUAGGAUAUGCAUGGCGAAGCUACGCAGAAGGACAUGAGGAUCACCCAUGUGCUAGCUACCGGAUACGGUGGCAA | 60.7 | 264 |  | 
45 | UUAAAUCAUGUAGGAUAUGCAUGGCGAAGCUACGCAGAAGGACAUGAGGAUCACCCAUGUUAUAGCGUCUGAGAACAGAUGCAA | 82.8 | 264 |  | 
46 | UUAAAUCAUGUAGGAUAUGCAUGGCGAAGCUACGCAGAAGGACAUGAGGAUCACCCAUGUUAUAGCUACCCAGAUCGGUGGCAA | 90.2 | 237 |  | 
47 | UUAAAUCAUGUAGGAUAUGCAUGGCGAAGCUACGCAGAAGGACAUGAGGAUCACCCAUGUUAUAGCUAGCCAGUUCGCUGGCAA | 23.6 | 164 |  | 
48 | UUAAAUCGAAACAUGAGGAUCACCCAUGUGUUGUAAUUAAUAUAGGAUAUGUGUAUACUUUUAUAAUAGAAGGAUGAUAAUACU |  |  | 17.4 | 12.1
49 | UUAACUCAUGUAGGAUAUGCAUGGCGAAGCUACGCAGAAGGACAUGAGGAUCACCCAUGUUCUAGCUACCGAGUUCGGUGGCAA | 92 | 272 |  | 
50 | UUAAUCUGAACAUGAGGAUCACCCAUGUAUCUUACCUUAGGACAGGAUAUAGAUGUUAAGAAUUACUAGAAGGGUCAGUAUAUU |  |  | 42.5 | 35.9
51 | UUAAUGUGAGGAUAUCAGGUGUGCUAGCGUACUGGUACAUCUGAGAAGGCACAUGAGGAUCACCCAUGUUCCUG | 22.1 | 77.6 |  | 
52 | UUAAUUAUACAAGGAUAUCUAUUGUAGUUUCGACUAACAUGAGGAUCACCCAUGUAAAUAUGUUAAGAGAAGGUGUAUUUUAAA |  |  | 45.5 | 30.3
53 | UUAAUUAUACAAGGAUAUCUAUUGUUGUUUCGACAUACAUGAGGAUCACCCAUGUUAGUAUGUUUAGAGAAGGUGUAUUUUCAG |  |  | 29 | 25.7
54 | UUAAUUUAAUGAUAUUAUGACAUUAGAAGGCUGUACAUGUUGAUACAUGAGGAUCACCCAUGUAUAGAGGAUAUAGACAAUUUU | 33.2 | 89 |  | 

— the EternaBench riboswitch data
